Calls of active or inactive are those of the source. No cut-off for these calls is given here.
Key:
Cathepsin B = Cathepsin B (Homo sapiens, UniProt P07858); experiment: Inhibition of human cathepsin-B using Cbz-Phe-Arg-AMC as substrate by spectrofluorometer analysis
[1] = Inhibition of Plasmodium falciparum Falcipain 2 using Cbz-Phe-Arg-AMC as substrate after 15 mins by spectrofluorometer analysis
How it was run: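 Continuous progress-curve assay in 50 mM sodium acetate pH 5.5 with 10 mM DTT, Cbz-Phe-Arg-AMC as substrate, inhibitors from DMSO stocks. AMC release read (ex 365, em 460 nm) for 15 min at room temperature. kobs from the fit F = A(1−exp(−kobs·t)) + B. Hyperbolic kobs vs [I] gave kinac and KI; linear plots gave k2nd = kobs/[I]. At least two independent runs, each in duplicate.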

Procathepsin L [2] = biological target: T1, Procathepsin L (Homo sapiens, UniProt P07711); experiment: Inhibition of human cathepsin L using Cbz-Phe-Arg-AMC as substrate by spectrofluorometer analysis
Target sequence in this assay (P07711 whole entry): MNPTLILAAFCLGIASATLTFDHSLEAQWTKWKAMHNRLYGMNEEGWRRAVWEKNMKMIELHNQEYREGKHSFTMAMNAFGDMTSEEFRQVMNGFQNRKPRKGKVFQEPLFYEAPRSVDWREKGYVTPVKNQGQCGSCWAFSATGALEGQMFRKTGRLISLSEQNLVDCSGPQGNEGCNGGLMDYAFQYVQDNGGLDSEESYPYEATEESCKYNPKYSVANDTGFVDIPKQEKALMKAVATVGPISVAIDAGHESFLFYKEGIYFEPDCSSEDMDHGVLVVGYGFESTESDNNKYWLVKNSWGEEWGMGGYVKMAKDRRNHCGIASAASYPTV

Plasmodium falciparum [3] = experiment: Antiplasmodial activity against Plasmodium falciparum FCBR; type: functional, organism-based; conditions: FCBR/Columbia
Plasmodium falciparum [4] = experiment: Inhibition of Plasmodium falciparum Falcipain 2 using Cbz-Phe-Arg-AMC as substrate at 100 uM after 15 mins by spectrofluorometer analysis
How it was run: (§1)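 Single-concentration screen at 100 and 30 inhibitor concentration, with an equal amount of DMSO as negative control and E-64 as positive control. AMC release from Cbz-Phe-Arg-AMC was followed fluorimetrically (ex 365, em 460 nm) as continuous increase in fluorescence. Percent inhibition is relative to DMSO. At least two independent measurements, each in duplicate.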

Plasmodium falciparum [5] = experiment: Inhibition of Plasmodium falciparum Falcipain 2 using Cbz-Phe-Arg-AMC as substrate at 30 uM after 15 mins by spectrofluorometer analysis; how it was run: as §1
Procathepsin L [6] = biological target: T1, Procathepsin L; conditions: 5 to 50 uM
Target sequence in this assay (P07711 114-333 limits assumed): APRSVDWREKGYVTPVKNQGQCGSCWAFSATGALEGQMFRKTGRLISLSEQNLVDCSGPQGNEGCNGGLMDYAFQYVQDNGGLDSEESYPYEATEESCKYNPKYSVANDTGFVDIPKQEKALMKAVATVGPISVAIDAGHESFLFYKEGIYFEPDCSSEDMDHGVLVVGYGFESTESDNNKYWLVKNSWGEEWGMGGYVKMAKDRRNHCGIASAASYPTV

Row | Structure (SMILES) | Ki (Cathepsin B) [µM] | Ki (Procathepsin L [2]; read-out: Ki) [µM] | also measured
1 | CC(=O)/C=C/CNC(=O)CN1C(=O)[C@@H](CNCC(C)C)N=C(c2ccccc2)c2ccccc21 | > 100 | > 140 | Ki [1]: > 100 µM
2 | CC(=O)/C=C/CNC(=O)CN1C(=O)[C@@H](COC(=O)Nc2ccc(Cl)cc2C(F)(F)F)N=C(C)c2ccccc21 |  | 82 | IC50 (Plasmodium falciparum [3]): > 100 µM
3 | CC(=O)/C=C/CNC(=O)CN1C(=O)[C@@H](CN2CCOCC2)N=C(c2ccccc2)c2ccccc21 | > 100 |  | 
4 | CC(=O)/C=C/CNC(=O)CN1C(=O)[C@@H](CN2CCCCC2)N=C(c2ccccc2)c2ccccc21 | > 100 | > 100 | inhibition (Plasmodium falciparum [4]): 80%; inhibition (Plasmodium falciparum [5]): inactive
5 | CC(=O)/C=C/CNC(=O)CN1C(=O)[C@@H](COC(=O)Nc2ccc(Cl)cc2C(F)(F)F)N=C(c2ccccc2)c2ccccc21 |  |  | Ki (Procathepsin L [2]; read-out: Ki(app)): 8.6 µM; inhibition (Procathepsin L [6]): tde
